Several values for one entry are separate records, joined by “and”; a condition that tells them apart may be missing. Equal entries are not always repeated. Structures can show the parent of a compound that is named as a salt. Activity calls are given as the source filed them. The rule behind the calls is not given here.
Tests used:
[1] = biological target: T1, DNA-3-methyladenine glycosylase (Homo sapiens, UniProt P29372); test: Inhibition of human purified MPG pre-incubated with compound for 10 mins followed by addition of 1,N6 ethenoadenine containing 32P-labeled duplex oligonucleotide substrates at 20 uM by gel-based excision activity assay
T1 sequence (P29372 whole entry): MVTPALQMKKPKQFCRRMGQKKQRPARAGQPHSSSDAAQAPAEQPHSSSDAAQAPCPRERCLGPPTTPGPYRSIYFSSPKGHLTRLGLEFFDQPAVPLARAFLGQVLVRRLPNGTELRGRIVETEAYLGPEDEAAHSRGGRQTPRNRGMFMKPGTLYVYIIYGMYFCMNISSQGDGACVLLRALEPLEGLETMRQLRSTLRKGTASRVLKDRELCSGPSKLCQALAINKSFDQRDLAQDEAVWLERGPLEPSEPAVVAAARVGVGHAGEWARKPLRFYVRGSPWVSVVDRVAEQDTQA
In short: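 Purified hMPG (2.3 nM) pre-incubated 10 min at room temperature with 20 µM compound. Then 7 nM εA ³²P-duplex added, 10 min at 37°C, in 25 mM HEPES pH 7.9, 150 mM NaCl, BSA, DTT, 10% glycerol. Stopped 65°C, AP sites cut with 15 nM APE1/5 mM MgCl₂. Denaturing 20% PAGE, band densitometry.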

[2] = biological target: T1, DNA-3-methyladenine glycosylase; test: Inhibition of human purified MPG pre-incubated with compound for 10 mins followed by addition of 1,N6 ethenoadenine containing 32P-labeled duplex oligonucleotide substrates by gel-based excision activity assay
In short: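 Purified hMPG (2.3 nM) pre-incubated 10 min at room temperature with a range of compound concentrations. Then 7 nM εA ³²P-duplex substrate, 10 min at 37°C, in HEPES pH 7.9 buffer with 150 mM NaCl. Heat stop, APE1 cleavage of AP sites. Products resolved on 7 M urea/20% PAGE and bands quantified; IC50 from the concentration series.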

[3] = Binding affinity to ethenoadenine containing 5'-TCGAGGATCCTGAGCTCGAGTCGACGXTCGCGAATTCTGCGGATCCAAGC-3' duplex oligonucleotide DNA (unknown origin) at 15 uM by SPR assay
In short: (§1)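 Biotinylated 50-mer oligonucleotide, undamaged or εA-containing, immobilized on streptavidin-coated C1 chip (Biacore T100). Compound injected at 15 µM in 10 mM HEPES-KOH pH 7.6, 90 mM KCl, 0.05% surfactant P20 at 7°C; background-subtracted RU recorded over repeated 60 s injections.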

[4] = biological target: T1, DNA-3-methyladenine glycosylase; test: Inhibition of MPG in human A549 cell extracts at 50 to 300 uM using 1,N6 ethenoadenine containing 32P-labeled duplex oligonucleotide substrates by gel-based excision activity assay
In short: (§2)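 Whole-cell extract (5 µg; A549 or HeLa, made with M-PER) pre-incubated with compound at 0, 50, 100, 200 and 300 µM for 10 min at room temperature. Then 3 nM εA ³²P-duplex substrate added; buffer and workup as for purified enzyme. Product bands on denaturing urea gel quantified as percent product formation, normalised to untreated samples.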

[5] = biological target: T1, DNA-3-methyladenine glycosylase; test: Inhibition of MPG in human HeLa cell extracts at 50 to 300 uM using 1,N6 ethenoadenine containing 32P-labeled duplex oligonucleotide substrates by gel-based excision activity assay; in short: as §2
[6] = Binding affinity to 5'-TCGAGGATCCTGAGCTCGAGTCGACGXTCGCGAATTCTGCGGATCCAAGC-3' duplex oligonucleotide DNA (unknown origin) at 15 uM by SPR assay; in short: as §1
[7] = biological target: T1, DNA-3-methyladenine glycosylase; test: Inhibition of human purified MPG binding to immobilized ethenoadenine containing 5'-TCGAGGATCCTGAGCTCGAGTCGACGXTCGCGAATTCTGCGGATCCAAGC-3' duplex oligonucleotide at 5 to 40 uM by SPR assay
In short: (§3)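 εA-containing 50-mer biotinylated and immobilised on a streptavidin C1 chip. 30 nM hMPG pre-mixed with compound (0, 5, 10, 20, 40 µM) and injected twice for 60 s each. Buffer: 10 mM HEPES-KOH pH 7.6, 90 mM KCl, 0.05% P20, 7°C. Inhibition taken as percent decrease in background-subtracted RU versus DMSO.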

[8] = biological target: T1, DNA-3-methyladenine glycosylase; test: Inhibition of human purified MPG binding to immobilized ethenoadenine containing 5'-TCGAGGATCCTGAGCTCGAGTCGACGXTCGCGAATTCTGCGGATCCAAGC-3' duplex oligonucleotide at 40 uM by SPR assay; in short: as §3
[9] = biological target: DNA repair nuclease/redox regulator APEX1 (Homo sapiens) (UniProt P27695); test: Inhibition of APE1 (unknown origin) pre-incubated with compound for 10 mins followed by addition of […] at 20 to 40 uM by gel-based excision activity assay
Chain of DNA repair nuclease/redox regulator APEX1 (Homo sapiens) (P27695 whole entry): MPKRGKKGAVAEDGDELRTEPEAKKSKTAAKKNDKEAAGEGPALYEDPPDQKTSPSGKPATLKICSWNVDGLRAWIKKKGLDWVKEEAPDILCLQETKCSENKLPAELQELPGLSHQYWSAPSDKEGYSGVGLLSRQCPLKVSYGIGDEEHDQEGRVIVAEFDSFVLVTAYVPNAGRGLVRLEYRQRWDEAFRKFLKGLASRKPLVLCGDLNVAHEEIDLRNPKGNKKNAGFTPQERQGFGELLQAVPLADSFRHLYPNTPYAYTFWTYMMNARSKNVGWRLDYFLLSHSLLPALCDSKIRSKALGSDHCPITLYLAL

[10] = biological target: N-glycosylase/DNA lyase (Homo sapiens) (UniProt O15527); test: Inhibition of OGG1 (unknown origin) pre-incubated with compound for 10 mins followed by addition of […] containing 32P-labeled duplex oligonucleotide substrates at 20 to 40 uM by gel-based excision activity assay
Chain of N-glycosylase/DNA lyase (Homo sapiens) (O15527 whole entry): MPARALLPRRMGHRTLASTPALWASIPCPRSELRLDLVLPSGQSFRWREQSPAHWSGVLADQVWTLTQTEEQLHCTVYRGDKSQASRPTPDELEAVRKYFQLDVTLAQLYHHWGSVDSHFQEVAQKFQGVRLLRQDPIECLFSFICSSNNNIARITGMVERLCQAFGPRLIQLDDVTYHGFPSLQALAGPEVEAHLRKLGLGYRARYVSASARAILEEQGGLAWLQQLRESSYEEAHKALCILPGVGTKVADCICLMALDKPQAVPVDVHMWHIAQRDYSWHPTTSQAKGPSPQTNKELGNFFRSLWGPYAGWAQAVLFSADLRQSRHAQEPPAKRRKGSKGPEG
In short: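 Purified OGG1 pre-incubated with compound (0, 20, 40 µM) 10 min at room temperature. Products resolved on denaturing 20% polyacrylamide/7M urea gels; band intensities quantified.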

[11] = biological target: T1, DNA-3-methyladenine glycosylase; test: Inhibition of MPG in human A549 cells assessed as reduction in DNA repair at 200 and 300 uM using ethenoadenine-containing M13mp18 plasmids by plasmid based in-cell repair assay
In short: (§4)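 Lesion plasmid built in vitro: M13mp18 with εA at the EcoRI site; cells in DMEM/10% FBS, compound at 0, 200 or 300 µM. Plasmid transfected into cells, then recovered after harvest. EcoRI digest tests the lesion site and SacI the internal control site. Repair scored by plaque formation.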

[12] = biological target: N-glycosylase/DNA lyase (Homo sapiens) (UniProt O15527); test: Inhibition of OGG1 in human A549 cells assessed as reduction in DNA repair at 200 and 300 uM using 8-oxodG-containing M13mp18 plasmids by plasmid based in-cell repair assay
In short: (§5)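 A549 or HeLa cells (DMEM, 10% FBS) treated with compound (0, 200, 300 µM) and transfected with in vitro–built 8-oxo-dG-containing M13mp18 plasmid (lesion at EcoRI site). Plasmids recovered, digested with EcoRI (lesion site) and SacI (internal control), and used for plaque formation to calculate repair.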

[13] = biological target: T1, DNA-3-methyladenine glycosylase; test: Inhibition of MPG in human HeLa cells assessed as reduction in DNA repair at 200 and 300 uM using ethenoadenine-containing M13mp18 plasmids by plasmid based in-cell repair assay; in short: as §4
[14] = biological target: N-glycosylase/DNA lyase (Homo sapiens) (UniProt O15527); test: Inhibition of OGG1 in human HeLa cells assessed as reduction in DNA repair at 200 and 300 uM using 8-oxodG-containing M13mp18 plasmids by plasmid based in-cell repair assay; in short: as §5
[15] = biological target: T1, DNA-3-methyladenine glycosylase; test: Inhibition of MPG in human HeLa cells assessed as reduction in DNA repair at 300 uM using ethenoadenine-containing M13mp18 plasmids by plasmid based in-cell repair assay; in short: as §4
[16] = biological target: T1, DNA-3-methyladenine glycosylase; test: Inhibition of MPG in human A549 cells assessed as reduction in DNA repair at 300 uM using ethenoadenine-containing M13mp18 plasmids by plasmid based in-cell repair assay; in short: as §4
[17] = tested on: A549; test: Toxicity against human A549 cells assessed as reduction in cell viability at 0.2 to 1.4 mM after 72 hrs by MTT assay; format: cell-based; settings: a549, 72 h, 1400 µM
In short: (§6)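 A549 or HeLa cells seeded at 2000 per well, treated next day for 72 h in triplicate with compound (0–2 mM). Then MTT 0.5 mg/mL for 4 h at 37°C, DMSO solubilization. Absorbance read at 570 nm minus 650 nm background; percent survival relative to untreated wells.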

[18] = tested on: HeLa; test: Toxicity against human HeLa cells assessed as reduction in cell viability at 0.2 to 1.4 mM after 72 hrs by MTT assay; format: cell-based; settings: 1400 µM; in short: as §6

O=C(O)/C=C/c1ccc(O)c(O)c1
inhibition [1]: 0%

O=C/C=C/c1ccccc1
inhibition [1]: 0%

Cc1cc2c(C(C)C)c(O)c(O)c(C=O)c2c(O)c1-c1c(C)cc2c(C(C)C)c(O)c(O)c(C=O)c2c1O [GOSSYPOL]
IC50 [2]: 3000 nM
Activity [3]: Active

O=C1c2c(O)ccc(O)c2C(=O)c2c(NCCNCCO)ccc(NCCNCCO)c21 [MITOXANTRONE HYDROCHLORIDE]
IC50 [2]: 2500 nM
Activity [3]: Active

O=c1c(O)c(-c2ccc(O)c(O)c2)oc2cc(O)cc(O)c12
inhibition [1]: 38% and 44%
inhibition [4]: inactive
inhibition [5]: inactive

O=C(O)C1=CC(=C(c2ccc(O)c(C(=O)O)c2)c2ccc(O)c(C(=O)O)c2)C=CC1=O [AURINTRICARBOXYLIC ACID]
IC50 [2]: 200 nM

O.O=c1c(O)c(-c2ccc(O)cc2O)oc2cc(O)cc(O)c12
IC50 [2]: 2600 nM
Activity [3]: inactive
Activity [6]: inactive
IC50 [7]: 12000 nM
inhibition [8]: Active
inhibition [9]: inactive
inhibition [10]: inactive
inhibition [1]: 81%
inhibition [4]: Dose-dependent effect
inhibition [5]: Dose-dependent effect
inhibition [11]: Dose-dependent effect
inhibition [12]: inactive
inhibition [13]: Dose-dependent effect
inhibition [14]: inactive
inhibition [15]: 50%
inhibition [16]: 50%
Activity [17]: Non-toxic
Activity [18]: Non-toxic

O=c1c(O)c(-c2cc(O)c(O)c(O)c2)oc2cc(O)cc(O)c12
inhibition [1]: 36%

O=c1c(O)c(-c2ccc(O)cc2)oc2cc(O)cc(O)c12
inhibition [1]: 25%

— ChEMBL document CHEMBL3397015, “Naturally occurring polyphenol, morin hydrate, inhibits enzymatic activity of N-methylpurine DNA glycosylase, a DNA repair enzyme with various roles in human disease” (Bioorg Med Chem, 2015)
